ChEMBL document CHEMBL1124672, “A minor modification of residue 1 in potent vasopressin antagonists dramatically reduces agonist activity” (J Med Chem, 1989)
Numbered stars: 1 amine (or outer) side, 2 acyl side, 3 side chain; on linkers, the order of the positions; unused ones are H or OH. Bridge positions count the residues as written; N and C are the ends. Square brackets hold non-standard residues; d marks the D form. Peptide text beside a SMILES is read from it. X1 = O=C(CC1(S[*:2])CCCCC1)[*:1]

Experiments:
Canis familiaris [1] = experiment: Compound was tested for the maximum urine osmolality with a dose of 100 ug/kg compound in dog.; format: ADME, organism-based, Canis lupus familiaris; conditions: in vivo, 0.1 mg/kg
Summary of the method: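 Adult female mongrel dogs, lightly restrained supine, food withheld 18 h, water-loaded (tap water 5% body weight by gavage). 3% dextrose infused intravenously until Uosm below 70 mOsm/kg H2O, then matched to urine output. After 20 min baseline, indomethacin 2 mg/kg load + 3 mg/kg per h for 20 min, then single i.v. bolus 100 µg/kg or vehicle. Uosm by freezing point depression, every 10 min for 3 h; maximum Uosm, mean ±SE.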

Rattus norvegicus = experiment: Effective dose of compound required to lower urine osmolality to 300 mOsm/kg H2O in rat; format: functional
Summary of the method: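 Hydropenic rat model. ED300 (µg/kg) is the dose reducing urine osmolality from hydropenic levels to plasma osmolality level, 300 mOsm/kg H2O.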

[2] = tested on: Vasopressin V2 receptor (Sus scrofa); experiment: Binding affinity of compound towards Vasopressin receptor by binding [3H]LVP to pig renal medullary preparation; conditions: Renal medulla
[3] = Compound was evaluated for inhibition of vasopressin-stimulated adenylate cyclase in human medullary preparation
Summary of the method: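 Human renal medullary tissue; inhibition of vasopressin-stimulated adenylate cyclase, reported as inhibition constant Ki.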

Canis familiaris [4] = experiment: Compound was tested for the maximum urine osmolality with a dose of 100 ug/kg compound in dog; format: ADME, organism-based, Canis lupus familiaris; conditions: in vivo, 0.1 mg/kg
Summary of the method: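 Adult female mongrel dogs, fasted 18 h with water allowed, hydrated orally with tap water (5% body weight), bladder-catheterized. 3% dextrose iv to baseline water diuresis (Uosm <70 mOsm/kg H2O). Indomethacin 2 mg/kg load + 3 mg/kg per h. Single iv bolus of 100 µg/kg peptide or vehicle. Uosm by freezing point depression every 10 min for 3 h; maximum value, mean ±SE.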

K Bind [2] [nM] | Max Uosm (Canis familiaris [4]) [mOsmol kg-1] | Compound | Max Uosm (Canis familiaris [1]) [mOsmol kg-1] | ED300 (Rattus norvegicus) [mg/kg] | Ki [3] [nM]
– | – | CCOc1ccc(C[C@H]2NC(=O)CC3(CCC(C)CC3)SSC[C@@H](C(=O)N3CCC[C@H]3C(=O)N[C@@H](CCCNC(=N)N)C(N)=O)NC(=O)[C@H](CC(N)=O)NC(=O)[C@H](C(C)C)NC(=O)[C@H](Cc3ccccc3)NC2=O)cc1 (stereo in doubt; 3) | 613 | – | –
– | – | CCOc1ccc(C[C@H]2NC(=O)CC3(CCCCC3)SSC[C@@H](C(=O)N3CCC[C@H]3C(=O)N[C@@H](CCCN=C(N)N)C(N)=O)NC(=O)[C@H](CC(N)=O)NC(=O)[C@H](C(C)C)NC(=O)[C@H](Cc3ccccc3)NC2=O)cc1 ([dY](Et)FVNCPR-NH2; linker N-5 via X1) | – | 0.015 | –
4.2 | – | CCOc1ccc(C[C@@H]2NC(=O)CC3(CCC(C)CC3)SSC[C@H](C(=O)N[C@@H](CCCN=C(N)N)C(=O)N[C@@H](CCCN=C(N)N)C(N)=O)NC(=O)[C@H](CC(N)=O)NC(=O)[C@H](C(C)C)NC(=O)[C@H](Cc3ccccc3)NC2=O)cc1 (stereo partly specified) | 103 | 0.046 | 3.9
– | – | CCOc1ccc(C[C@H]2NC(=O)CC3(CCC(C)CC3)SSC[C@@H](C(=O)N3CCC[C@H]3C(=O)N[C@@H](CCCN=C(N)N)C(N)=O)NC(=O)[C@H](CC(N)=O)NC(=O)[C@H](C(C)C)NC(=O)[C@H](Cc3ccccc3)NC2=O)cc1 (stereo in doubt; 2) | – | 0.045 | –
– | – | CCOc1ccc(C[C@H]2NC(=O)CC3(CCCCC3)SSC[C@@H](C(=O)N3CCC[C@H]3C(=O)N[C@@H](CCCNC(=N)N)C(N)=O)NC(=O)[C@H](CC(N)=O)NC(=O)[C@H](C(C)C)NC(=O)[C@H](Cc3ccccc3)NC2=O)cc1 ([dY](Et)FVNCPR-NH2; linker N-5 via X1) | 1625 | – | 3.6
– | – | CCOc1ccc(C[C@H]2NC(=O)CC3(CCC(C)CC3)SSC[C@@H](C(=O)N3CCC[C@H]3C(=O)N[C@@H](CCCN=C(N)N)C(=O)NCC(N)=O)NC(=O)[C@H](CC(N)=O)NC(=O)[C@H](C(C)C)NC(=O)[C@H](Cc3ccccc3)NC2=O)cc1 (stereo partly specified) [listing 1 of 2 here] | 85 | – | 4.3
– | – | CCOc1ccc(C[C@H]2NC(=O)CC3(CCCCC3)SSC[C@@H](C(=O)N3CCC[C@H]3C(=O)N[C@@H](CCCN=C(N)N)C(=O)NCC(N)=O)NC(=O)[C@H](CC(N)=O)NC(=O)[C@H](C(C)C)NC(=O)[C@H](Cc3ccccc3)NC2=O)cc1 ([dY](Et)FVNCPRG-NH2; linker N-5 via X1) [listing 1 of 2 here] | 1216 | – | 4.6
– | – | CCOc1ccc(C[C@H]2NC(=O)CC3(CCC(C)CC3)SSC[C@@H](C(=O)N3CCC[C@H]3C(=O)N[C@@H](CCCN=C(N)N)C(N)=O)NC(=O)[C@H](CC(N)=O)NC(=O)[C@H](C(C)C)NC(=O)[C@H](Cc3ccccc3)NC2=O)cc1 (stereo in doubt; 3) | – | 0.022 | –
– | 91 | CCOc1ccc(C[C@H]2NC(=O)CC3(CCC(C)CC3)SSC[C@@H](C(=O)N3CCC[C@H]3C(=O)N[C@@H](CCCNC(=N)N)C(N)=O)NC(=O)[C@H](CC(N)=O)NC(=O)[C@H](C(C)C)NC(=O)[C@H](Cc3ccccc3)NC2=O)cc1 (stereo in doubt; 2) | – | – | –
– | – | CCOc1ccc(C[C@H]2NC(=O)CC3(CCC(C)CC3)SSC[C@@H](C(=O)N3CCC[C@H]3C(=O)N[C@@H](CCCN=C(N)N)C(=O)NCC(N)=O)NC(=O)[C@H](CC(N)=O)NC(=O)[C@H](C(C)C)NC(=O)[C@H](Cc3ccccc3)NC2=O)cc1 (stereo partly specified) [listing 2 of 2 here] | – | 0.025 | –
4.5 | – | CCOc1ccc(C[C@@H]2NC(=O)CC3(CCCCC3)SSC[C@H](C(=O)N[C@@H](CCCN=C(N)N)C(=O)N[C@@H](CCCN=C(N)N)C(N)=O)NC(=O)[C@@H](CC(N)=O)NC(=O)[C@H](C(C)C)NC(=O)[C@@H](Cc3ccccc3)NC2=O)cc1 | 469 | 0.0135 | 4.5
– | – | CCOc1ccc(C[C@H]2NC(=O)CC3(CCCCC3)SSC[C@@H](C(=O)N3CCC[C@H]3C(=O)N[C@@H](CCCN=C(N)N)C(=O)NCC(N)=O)NC(=O)[C@H](CC(N)=O)NC(=O)[C@H](C(C)C)NC(=O)[C@H](Cc3ccccc3)NC2=O)cc1 ([dY](Et)FVNCPRG-NH2; linker N-5 via X1) [listing 2 of 2 here] | – | 0.011 | –
